Experimental data reported in ChEMBL document CHEMBL1938338, “In vitro inhibition of translation initiation by N,N'-diarylureas--potential anti-cancer agents” (Bioorg Med Chem Lett, 2012).
Activity calls are given as the source filed them. The rule behind the calls is not given here.

How the values were obtained:
[1] = Antiproliferative activity against human CRL2813 cells after 5 days by SRB assay; assay type: functional, cell-based; conditions: CRL2813, 120 h
How it was run: (§1)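 Adherent cells were exposed for 5 days to four concentrations (0.54, 1.8, 6, 20 µM), each point in triplicate. Cells were fixed in cold 10% TCA, stained with 0.4% SRB in 1% acetic acid and solubilized in 10 mM Tris pH 10, then A490 was read. Time-zero plates were included. IC50 is 50% growth inhibition from 100×(T−T0)/(C−T0).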

[2] = target: Eukaryotic translation initiation factor 2-alpha kinase 1 (Homo sapiens) (UniProt Q9BQI3); assay: Activation of EIF2alpha kinase in human CRL2351 cells assessed as reduction in eIF2-GTP-initiator methionine tRNA ternary complex measuring increase in firefly/renilla luciferase ratio at 10 uM after 16 hrs by dual luciferase reporter gene assay relative to control; assay type: cell-based
How it was run: (§2)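 CRL-2351 cells (10^4 per well) were transiently transfected one day after seeding with the bidirectional pBISA-DL(ATF-4) firefly/renilla luciferase plasmid (Lipofectamine 2000). After 16 h compound exposure, lysates were read by Dual-Glo luciferase. F/R ratio was normalized to DMSO vehicle (F/R = 1). Runs were dose-response with at least four points, in triplicate.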

[3] = Antiproliferative activity against mouse KLN205 cells after 5 days by SRB assay; assay type: functional, cell-based; conditions: 120 h; how it was run: as §1
[4] = Antiproliferative activity against human CRL2351 cells after 5 days by SRB assay; assay type: functional, cell-based; conditions: 120 h; how it was run: as §1
[5] = target: Eukaryotic translation initiation factor 2-alpha kinase 1 (Mus musculus) (UniProt Q9Z2R9); assay: Activation of EIF2alpha kinase in mouse KLN205 cells assessed as CHOP protein expression at 20 uM after […] by Western blot analysis; assay type: cell-based
How it was run: (§3)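 Cells were grown to 70% confluency in serum-containing medium without antibiotics, then treated (KLN at 20 µM, CRL-2351 at 5 µM) for 6 h. They were washed in cold PBS and lysed on ice for 1 h. Protein was measured by BCA. SDS-PAGE immunoblots were probed for phospho-Ser51 eIF2α, total eIF2α, CHOP and β-actin.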

[6] = target: Eukaryotic translation initiation factor 2-alpha kinase 1 (Homo sapiens) (UniProt Q9BQI3); assay: Activation of EIF2alpha kinase in human CRL2351 cells assessed as reduction in eIF2-GTP-initiator methionine tRNA ternary complex measuring increase in firefly/renilla luciferase ratio at 2.5 uM after 16 hrs by dual luciferase reporter gene assay relative to control; assay type: cell-based; how it was run: as §2
[7] = Aqueous solubility of compound; assay type: physicochemical; conditions: buffer
[8] = target: Eukaryotic translation initiation factor 2-alpha kinase 1 (Homo sapiens) (UniProt Q9BQI3); assay: Activation of EIF2alpha kinase in human CRL2351 cells assessed as phosphorylation of eIF2alpha at 5 uM […] by Western blot analysis; assay type: cell-based; how it was run: as §3
[9] = target: Eukaryotic translation initiation factor 2-alpha kinase 1 (Mus musculus) (UniProt Q9Z2R9); assay: Activation of EIF2alpha kinase in mouse KLN205 cells assessed as phosphorylation of eIF2alpha at 20 uM […] by Western blot analysis; assay type: cell-based; how it was run: as §3
[10] = target: Eukaryotic translation initiation factor 2-alpha kinase 1 (Mus musculus) (UniProt Q9Z2R9); assay: Activation of EIF2alpha kinase in mouse KLN205 cells assessed as CHOP mRNA expression at 20 uM after 5 hrs by PCR analysis; assay type: cell-based
[11] = target: Eukaryotic translation initiation factor 2-alpha kinase 1 (Mus musculus) (UniProt Q9Z2R9); assay: Activation of EIF2alpha kinase in mouse KLN205 cells assessed as reduction in eIF2-GTP-initiator methionine tRNA ternary complex measuring increase in firefly/renilla luciferase ratio at 20 uM after 16 hrs by dual luciferase reporter gene assay relative to control; assay type: cell-based
How it was run: (§4)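 KLN-205 cells were stably transfected with the bidirectional pBISA-DL(ATF-4) firefly/renilla luciferase reporter: 10^5 cells were seeded per 60-mm dish, transfected the next day and selected with antibiotics. After 16 h compound exposure, lysates were read by Dual-Glo luciferase. F/R ratio was normalized to DMSO vehicle (F/R = 1).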

[12] = target: Eukaryotic translation initiation factor 2-alpha kinase 1 (Homo sapiens) (UniProt Q9BQI3); assay: Activation of EIF2alpha kinase in human CRL2351 cells assessed as CHOP protein expression at 5 uM […] by Western blot analysis; assay type: cell-based; how it was run: as §3
[13] = target: Eukaryotic translation initiation factor 2-alpha kinase 1 (Homo sapiens) (UniProt Q9BQI3); assay: Activation of EIF2alpha kinase in human CRL2351 cells assessed as CHOP mRNA expression at 5 uM after 5 hrs by PCR analysis; assay type: cell-based
[14] = target: Eukaryotic translation initiation factor 2-alpha kinase 1 (Homo sapiens) (UniProt Q9BQI3); assay: Activation of EIF2alpha kinase in human CRL2351 cells assessed as reduction in eIF2-GTP-initiator methionine tRNA ternary complex measuring increase in firefly/renilla luciferase ratio at 2.5 to 20 uM after 16 hrs by dual luciferase reporter gene assay relative to control; assay type: cell-based; how it was run: as §2
[15] = target: Eukaryotic translation initiation factor 2-alpha kinase 1 (Homo sapiens) (UniProt Q9BQI3); assay: Activation of EIF2alpha kinase in human CRL2351 cells assessed as reduction in eIF2-GTP-initiator methionine tRNA ternary complex measuring increase in firefly/renilla luciferase ratio at 5 uM after 16 hrs by dual luciferase reporter gene assay relative to control; assay type: cell-based; how it was run: as §2
[16] = target: Eukaryotic translation initiation factor 2-alpha kinase 1 (Homo sapiens) (UniProt Q9BQI3); assay: Activation of EIF2alpha kinase in human CRL2351 cells assessed as reduction in eIF2-GTP-initiator methionine tRNA ternary complex measuring increase in firefly/renilla luciferase ratio at 40 uM after 16 hrs by dual luciferase reporter gene assay relative to control; assay type: cell-based; how it was run: as §2
[17] = target: Eukaryotic translation initiation factor 2-alpha kinase 1 (Homo sapiens) (UniProt Q9BQI3); assay: Activation of EIF2alpha kinase in human CRL2351 cells assessed as reduction in eIF2-GTP-initiator methionine tRNA ternary complex measuring increase in firefly/renilla luciferase ratio at 20 uM after 16 hrs by dual luciferase reporter gene assay relative to control; assay type: cell-based; how it was run: as §2
[18] = target: Eukaryotic translation initiation factor 2-alpha kinase 1 (Mus musculus) (UniProt Q9Z2R9); assay: Activation of EIF2alpha kinase in mouse KLN205 cells assessed as reduction in eIF2-GTP-initiator methionine tRNA ternary complex measuring increase in firefly/renilla luciferase ratio at 5 uM after 16 hrs by dual luciferase reporter gene assay relative to control; assay type: cell-based; how it was run: as §4
[19] = target: Eukaryotic translation initiation factor 2-alpha kinase 1 (Mus musculus) (UniProt Q9Z2R9); assay: Activation of EIF2alpha kinase in mouse KLN205 cells assessed as reduction in eIF2-GTP-initiator methionine tRNA ternary complex measuring increase in firefly/renilla luciferase ratio at 2.5 to 80 uM after 16 hrs by dual luciferase reporter gene assay relative to control; assay type: cell-based; how it was run: as §4
[20] = target: Eukaryotic translation initiation factor 2-alpha kinase 1 (Homo sapiens) (UniProt Q9BQI3); assay: Activation of EIF2alpha kinase in human CRL2351 cells assessed as reduction in eIF2-GTP-initiator methionine tRNA ternary complex measuring increase in firefly/renilla luciferase ratio at 2.5 to 80 uM after 16 hrs by dual luciferase reporter gene assay relative to control; assay type: cell-based; how it was run: as §2

Chain of Eukaryotic translation initiation factor 2-alpha kinase 1 (Homo sapiens) (Q9BQI3 whole entry): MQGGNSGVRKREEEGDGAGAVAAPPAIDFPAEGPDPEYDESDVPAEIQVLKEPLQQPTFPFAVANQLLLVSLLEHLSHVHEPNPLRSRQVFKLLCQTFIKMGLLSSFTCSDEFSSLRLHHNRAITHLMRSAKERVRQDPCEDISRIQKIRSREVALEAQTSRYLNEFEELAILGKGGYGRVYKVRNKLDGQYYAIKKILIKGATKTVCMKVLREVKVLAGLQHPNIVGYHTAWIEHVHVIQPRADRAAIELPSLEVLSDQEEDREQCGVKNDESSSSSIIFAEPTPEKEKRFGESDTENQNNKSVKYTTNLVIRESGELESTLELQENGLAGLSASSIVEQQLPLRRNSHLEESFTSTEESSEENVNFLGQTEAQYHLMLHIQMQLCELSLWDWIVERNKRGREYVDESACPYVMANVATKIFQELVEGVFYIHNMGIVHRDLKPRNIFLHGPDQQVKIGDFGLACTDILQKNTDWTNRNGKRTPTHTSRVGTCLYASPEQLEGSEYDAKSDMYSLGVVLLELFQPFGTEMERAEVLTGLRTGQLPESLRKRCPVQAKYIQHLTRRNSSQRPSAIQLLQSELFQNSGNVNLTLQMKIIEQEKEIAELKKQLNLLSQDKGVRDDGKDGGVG
Chain of Eukaryotic translation initiation factor 2-alpha kinase 1 (Mus musculus) (Q9Z2R9 whole entry): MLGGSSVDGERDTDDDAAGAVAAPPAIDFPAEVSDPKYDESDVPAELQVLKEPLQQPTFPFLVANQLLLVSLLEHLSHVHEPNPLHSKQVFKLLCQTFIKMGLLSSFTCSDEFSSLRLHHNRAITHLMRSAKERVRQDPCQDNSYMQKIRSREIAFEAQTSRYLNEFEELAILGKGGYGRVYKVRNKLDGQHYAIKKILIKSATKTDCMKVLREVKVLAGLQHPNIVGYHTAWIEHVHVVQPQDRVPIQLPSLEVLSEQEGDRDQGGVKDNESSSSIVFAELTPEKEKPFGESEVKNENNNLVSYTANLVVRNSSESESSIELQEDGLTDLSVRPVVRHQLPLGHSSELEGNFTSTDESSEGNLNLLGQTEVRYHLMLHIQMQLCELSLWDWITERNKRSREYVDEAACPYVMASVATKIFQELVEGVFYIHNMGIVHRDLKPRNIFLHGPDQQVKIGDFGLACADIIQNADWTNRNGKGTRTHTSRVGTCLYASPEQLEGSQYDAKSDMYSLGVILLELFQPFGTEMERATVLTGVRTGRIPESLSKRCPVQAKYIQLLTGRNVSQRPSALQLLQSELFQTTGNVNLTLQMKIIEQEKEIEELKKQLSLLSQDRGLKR

SMILES | IC50 [1] [µM] | IC50 [3] [µM] | IC50 [4] [µM] | other results
Cc1ccc(NC(=O)Nc2cc(C(F)(F)F)cc(C(F)(F)F)c2)cc1OCCN1CCOCC1 | 0.8 | 18.8 | 2.3 | Ratio [2]: 10
Cc1ccc(NC(=O)Nc2ccc(Cl)c(C(F)(F)F)c2)cc1O | 1.6 | > 20 | 9.5 | Ratio [2]: 11
O=C(Nc1cc(C(F)(F)F)cc(C(F)(F)F)c1)Nc1cc(C(F)(F)F)cc(C(F)(F)F)c1 | 0.3 | 4.2 | 1.8 | Activity [5]: Active; Ratio [6]: 11; solubility [7]: Insoluble; Activity [8]: Active; Activity [9]: Active; Activity [10]: Active; Activity [11]: Active; Activity [12]: Active; Activity [13]: Active
Cc1ccc(NC(=O)Nc2cc(C(F)(F)F)cc(C(F)(F)F)c2)cc1OCCN(C)C | 7.6 | 8.9 | 2.4 | Ratio [2]: 9
O=C(Nc1cc(C(F)(F)F)cc(C(F)(F)F)c1)Nc1ncccc1O | 0.6 | 14.8 | 0.7 | 
COc1cc(NC(=O)Nc2ccc(Cl)c(Cl)c2)ccc1C | 0.5 | > 20 | 0.8 | Activity [5]: inactive; Activity [8]: inactive; Activity [9]: inactive; Activity [14]: inactive; Activity [10]: inactive; Ratio [15]: < 2; Activity [12]: inactive; Activity [13]: inactive
O=C(Nc1ccc(Cl)c(Cl)c1)Nc1ncccc1O | 1.6 | > 20 | 1.4 | Ratio [16]: 12
COc1cc(NC(=O)Nc2ccc(Cl)c(C(F)(F)F)c2)ccc1C | 2.8 | 18.6 | 2.3 | Ratio [15]: 8
Cc1ccc(NC(=O)Nc2ccc(Cl)c(Cl)c2)cc1O | 2.3 | > 20 | 7.5 | Ratio [17]: 11
O=C(Nc1ccc(Cl)c(Cl)c1)Nc1ccc(Cl)c(Cl)c1 | 1 | > 20 | 2.4 | solubility [7]: Insoluble; Ratio [15]: 11
Cc1ccc(NC(=O)Nc2ccc(Cl)c(Cl)c2)cc1OCCN(C)C | 5.8 | 14.7 | 4.1 | Activity [14]: Active
COc1cc(NC(=O)Nc2cc(C(F)(F)F)cc(C(F)(F)F)c2)ccc1C | 0.5 | 6.6 | 1.8 | Activity [5]: Active; Activity [18]: Active; Activity [8]: Active; Activity [9]: Active; Activity [10]: Active; Ratio [15]: 9; Activity [12]: Active; Activity [13]: Active
Cc1ccc(NC(=O)Nc2cc(C(F)(F)F)cc(C(F)(F)F)c2)cc1O | 1.2 | 15.7 | 2.8 | 
Cc1ccc(NC(=O)Nc2ccc(Cl)c(Cl)c2)cc1OCCN1CCOCC1 | 12 | > 20 | 2.4 | Activity [14]: Active
Cc1ccc(NC(=O)Nc2ccc(Cl)c(C(F)(F)F)c2)cc1OCCN1CCOCC1 | 1.1 | > 20 | 2.6 | 
Cc1ccc(NC(=O)Nc2cc(C(F)(F)F)cc(C(F)(F)F)c2)cc1OCCN1CCNCC1 | 3.2 | > 20 | 4.2 | Ratio [2]: 9
Cc1ccc(NC(=O)Nc2ccc(Cl)c(C(F)(F)F)c2)cc1OCCN1CCNCC1 | 2.5 | > 20 | 1.8 | 
Cc1ccc(NC(=O)Nc2ccc(Cl)c(Cl)c2)cc1OCCN1CCNCC1 | 5.2 | > 20 | 5 | Activity [14]: Active
O=C(Nc1ccc(Cl)c(C(F)(F)F)c1)Nc1ncccc1O | 0.6 | 15.4 | 0.8 | Activity [5]: Active; Activity [8]: Active; Activity [19]: Active; Activity [9]: Active; Activity [20]: Active; Activity [10]: Active; Activity [12]: Active; Activity [13]: Active
Cc1ccc(NC(=O)Nc2ccc(Cl)c(C(F)(F)F)c2)cc1OCCN(C)C | 2.3 | 13.6 | 2.4 | 
O=C(Nc1ccc(Cl)c(C(F)(F)F)c1)Nc1ccc(Cl)c(C(F)(F)F)c1 | 1.8 | 1.3 | 2.4 | Ratio [6]: 11; solubility [7]: Insoluble
